Test results taken from paper PMC6759879 (Journal of the American Heart Association: Cardiovascular …, 2019).

How the values were obtained:
Cx43 CT = test: EDC cross‐linking of kinase reaction mixtures, Cx43 CT; type: binding; conditions: peptide at 5, 10 and 25 μmol/L, streptavidin labeling
Procedure, shortened: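 Kinase mixture as in the PKCε assay, but in 20 mmol/L MOPS pH 7.2 with 30 μg/mL Cx43 CT substrate and varied peptide, 15 min at 37°C. EDC added to 20 mmol/L final and left 1 h at room temperature. Stopped with LDS buffer and boiled 5 min. Run on 18% gels, then Coomassie-stained (bands excised for MS/MS) or blotted for biotin with HRP‑NeutrAvidin.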

[1] = biological target: Cx43 CT (amino acids 255–382) (Rattus norvegicus, UniProt P08050); test: Surface plasmon resonance, immobilized biotin-peptides, Cx43 CT analyte; type: binding
Procedure, shortened: (§1)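 Biotin-peptides are immobilized at equal RU on a streptavidin chip in HEPES/EDTA/NaCl/Tween‑20, pH 7.4. Analyte is Cx43 CT (wild type or KK/QQ) with GST removed by PreScission protease, injected at several concentrations in random order in 10 mmol/L HEPES, 100 mmol/L NaCl pH 7.4 at 30 μL/min. Regeneration: 50 mmol/L NaOH/1 mol/L NaCl. Biotin-reversed-sequence reference subtracted; mean of 3 runs.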

Cx43 CT‐KK/QQ = test: Surface plasmon resonance, immobilized biotin-peptides, Cx43 CT‐KK/QQ analyte; type: binding; conditions: analyte 0.5 to 15 μmol/L, reverse control peptide subtracted, mean of 3 runs
Procedure, shortened: as §1

[2] = system: PKCε phosphorylation of Cx43‐CT substrate at Ser368; test: PKCε Cx43 CT S368 phosphorylation assay; type: biochemical; conditions: Western blot pS368/total Cx43; biotin-tagged peptides
Procedure, shortened: (§2)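 PKCε (400 ng/mL, prediluted in HEPES/CHAPS/DTT buffer) is used with wild-type or KK/QQ Cx43‑CT (aa 255–382) substrate at 14 μg/mL, plus peptide. Incubated 12 min at 37°C, quenched in LDS, blotted for pS368, stripped, reprobed for total Cx43. % phosphorylation normalized to PKC+ no-peptide control.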

[3] = system: Cx43 CT KK/QQ mutant substrate; test: PKCε phosphorylation assay with Cx43 CT KK/QQ mutant substrate; type: biochemical; conditions: biotin‐αCT1 20 μmol/L
Procedure, shortened: as §2

ZO‐1 PDZ2 = test: Protein thermal shift assay, ZO‐1 PDZ2; type: binding; conditions: 500 μg/mL GST‐PDZ2, 25 to 100 μmol/L peptide, PBS pH 7.4, SYPRO Orange, N=6
Procedure, shortened: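 Recombinant GST–PDZ2 (500 μg/mL) is mixed with 25–100 μmol/L peptide in PBS pH 7.4 with SYPRO Orange at 8× final. Melt runs from 25°C to 95°C in 0.05 °C/s steps on a real-time PCR instrument, ROX channel, no quencher. Tm is compared against unliganded protein. Six independent runs.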

ZO‐1 PDZ2 domain = test: EDC zero-length cross‐linking to GST ZO‐1 PDZ domains; type: binding; conditions: biotin‐tagged peptide at 5, 25 and 50 μmol/L, NeutrAvidin labeling
Procedure, shortened: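 Direct coupling uses purified GST–ZO‑1 PDZ fusion protein from IPTG-induced BL21 at 50 μg/mL with biotinylated peptide in PBS pH 7.5. They react 1 h at room temperature before EDC is added. The mixture is boiled in LDS buffer, run on 18% SDS‑PAGE and blotted for GST or with NeutrAvidin‑HRP by chemiluminescence.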

Chain of Cx43 CT (amino acids 255–382) (P08050 255-382): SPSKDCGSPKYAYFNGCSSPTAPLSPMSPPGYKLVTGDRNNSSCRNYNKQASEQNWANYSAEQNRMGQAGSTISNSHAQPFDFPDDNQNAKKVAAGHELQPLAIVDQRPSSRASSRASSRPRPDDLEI

Cx43 CT KK/QQ mutant binding to immobilized biotin-peptide (SPR response) (Cx43 CT‐KK/QQ)	Sequence	Cx43 S368 phosphorylation versus PKCε+plus control (in words) [2]	other results
minimal interaction	RQPKIWFPNRRKPWKK RPRPAALEI [Peptide M2]	did not increase Cx43 S368 phosphorylation	–
minimal interaction	RQPKIWFPNRRKPWKK RPRPDDLBI [Peptide M3]	did not increase Cx43 S368 phosphorylation	SPR binding kinetics with Cx43 CT (in words) ([1]; inspection of SPR curves): higher initial on rate; Change of ZO‐1 PDZ2 melt temperature (Tm) (ZO‐1 PDZ2): evidence of significant interaction

Further lines, the sequence ahead of its results:

Sequence	Cx43 CT KK/QQ mutant binding to immobilized biotin-peptide (SPR response) (Cx43 CT‐KK/QQ)	Cx43 S368 phosphorylation versus PKCε+plus control (in words) [2]	other results
RQPKIWFPNRRKPWKK LPAARIAPR [Peptide M4]	–	–	Cross‐linking to Cx43 CT by EDC (Cx43 CT): no evidence of cross‐linking
RQPKIWFPNRRKPWKK RPRPAALAI [Peptide M1]	minimal interaction	did not increase Cx43 S368 phosphorylation	Cx43 CT binding to immobilized biotin-peptide (SPR response) ([1]; analyte 0.5 to 15 μmol/L, reverse control peptide subtracted, mean of 3 runs): loss of Cx43 CT binding competence; Phosphorylation of Cx43 CT KK/QQ mutant substrate [3]: Neither αCT1 nor M1 prompted an increase in phosphorylation
RQPKIWFPNRRKPWKK RPRPDDLE [αCT1‐I]	–	significant increase in PKCε‐mediated phosphorylation of Cx43 CT	Interaction with ZO‐1 PDZ2 by EDC cross‐linking (ZO‐1 PDZ2 domain): incompetent to interact with the ZO‐1 PDZ2 domain
